Activity calls are given as the source filed them. The rule behind the calls is not given here.

For series [1], the system named is Mus musculus. The series can be described thus: Toxicity in human MDA-MB-231 cells xenografted athymic nude mouse left cardiac ventricle assessed as effect on alanine aminotransferase at 50 mg/kg, ip administered every other day for 3 weeks (reference value: 7.04 +/- 2.2 U/L). The series is classed as organism-based, Heart. Details: dose 50 mg/kg, route intraperitoneal. Particulars: in vivo, 504 h. (In general: Xenograft models place foreign cells or tissue in a host animal.)

For series [2], the system named is MDA-MB-231. The series is described as follows: Inhibition of osteolytic bone metastases in human MDA-MB-231 cells xenografted in athymic nude mouse left cardiac ventricle assessed as reduction of bone-tumor interface at 50 mg/kg, ip administered every other day for 3 weeks. As to conditions: MDA-MB-231, Heart left ventricle, 504 h, route intraperitoneal. The series is classed as functional. A digest of the protocol: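 Intracardiac MDA-MB-231 model in nude mice, dosed ip every other day for 21 days. Mid-sagittal tibia and femur sections TRAP-stained. TRAP+ multinucleated (>3 nuclei) cells counted at 40x along the tumor-bone interface. Expressed as osteoclasts per mm of interface.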

Series [3] relates to MDA-MB-231. The series can be described thus: Inhibition of TGF-beta-induced PTHrP secretion in human MDA-MB-231 cells at 100 uM treated 4 hrs before TGF-beta challenge measured after 24 hrs by radioimmunoassay. It is filed as functional, cell-based. The method, boiled down:
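MDA-MB-231 plated at 5 × 10^4 cells/cm2 and held overnight in DMEM with 10% FBS. Pre-treated 4 h with compound (0.1–100 μM in methods; 0.1–300 μM in legend) in 2% FBS, then recombinant human TGF-β1 (5 ng/mL) or medium alone for 24 h. PTHrP measured in conditioned media by radioimmunoassay, n = 4 wells/group. IC50 from four-parameter logistic fit.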

In series [4] the test system is MDA-MB-231. The series can be described thus: Inhibition of osteolytic bone metastases in human MDA-MB-231 cells xenografted in athymic nude mouse left cardiac ventricle assessed as reduction in lytic bone lesion area at 25 to 50 mg/kg, ip administered every other day for 3 weeks measured on day 21 relative to control. It is filed as functional, Heart left ventricle. Particulars: dose mg/kg 25-50; route intraperitoneal. A digest of the protocol:
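Four-week female athymic nude mice inoculated with 1 × 10^5 MDA-MB-231 cells in 0.1 mL PBS into the left cardiac ventricle. Dosed ip at 25 or 50 mg/kg or vehicle every other day from day 1 for 21 days, n = 11/group. Lytic lesion area quantified on radiographs on days 12, 16 and 21. Two-way ANOVA with Bonferroni.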

For series [5], the system named is MDA-MB-231. The series can be described thus: Inhibition of osteolytic bone metastases in human MDA-MB-231 cells xenografted in athymic nude mouse left cardiac ventricle assessed as improvement in body weight at 25 to 50 mg/kg, ip administered every other day for 3 weeks measured on day 16 relative to vehicle-treated control. As to conditions: Heart left ventricle. The series is classed as functional, organism-based.

In series [6] the test system is MDA-MB-231. The series can be described thus: Inhibition of osteolytic bone metastases in human MDA-MB-231 cells xenografted in athymic nude mouse left cardiac ventricle assessed as effect on tumor burden at 25 to 50 mg/kg, ip administered every other day for 3 weeks by histological analysis. The series is classed as functional, organism-based. As to conditions: Heart left ventricle. The method, boiled down:
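Intracardiac MDA-MB-231 model in female nude mice, dosed ip every other day for 21 days, n = 11/group. Hindlimbs harvested day 21, formalin-fixed and EDTA-decalcified. Tumor area measured blinded on mid-sagittal 5 μm H&E sections of tibiae and femora at 10x magnification.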

The subject of series [7] is Mus musculus. The series can be described thus: Toxicity in human MDA-MB-231 cells xenografted athymic nude mouse left cardiac ventricle assessed as effect on white blood cells at 50 mg/kg, ip administered every other day for 3 weeks (reference value: 5.84 +/- 1.3 K/uL). Particulars: in vivo, 504 h.
Series [8] relates to Mus musculus. The series can be described thus: Toxicity in human MDA-MB-231 cells xenografted athymic nude mouse left cardiac ventricle assessed as effect on hematocrit at 25 mg/kg, ip administered every other day for 3 weeks (reference value: 30.2 +/- 1.5%). The series is classed as organism-based, Heart. As to conditions: in vivo, 504 h. Further details: dose 25 mg/kg, route intraperitoneal.

The inhibition in vivo is the relative decrease from the control value, in per cent. Turning to `O=C(/C=C/c1ccc(O)cc1)CC(=O)/C=C/c1ccc(O)cc1` [BISDEMETHOXYCURCUMIN], the values for the Activity with Mus musculus [1], with Mus musculus [7] and with Mus musculus [8] were 5.02 U/L, 6.83 K/uL and 30.6%, respectively. Moreover, the inhibition in vivo at 50 mg/kg in the series on MDA-MB-231 [2] came to 48%. Besides, the inhibition entry in the series with MDA-MB-231 [3] is “Active”. In addition, in the series with MDA-MB-231 [4], the “inhibition (INH)” value is given as 57%. The outcome in the series with MDA-MB-231 [5] was Active. Moreover, in the series on MDA-MB-231 [6], the inhibition result was “inactive”.

With `COc1cc(/C=C/C(=O)CC(=O)/C=C/c2ccc(O)c(OC)c2)ccc1O` [CURCUMIN], the Activity in the series with Mus musculus [1] worked out at 5.02 U/L; in the series on Mus musculus [7] it was 6.83 K/uL; in the series with Mus musculus [8], 30.6%. Moreover, in the series on MDA-MB-231 [2], the inhibition in vivo at 50 mg/kg amounted to 48%. For the same compound, in the series with MDA-MB-231 [3], the inhibition entry is “Active”. The “inhibition (INH)” value in the series with MDA-MB-231 [4] worked out at 57%. Also, the outcome in the series with MDA-MB-231 [5] was Active. Besides, the inhibition result in the series on MDA-MB-231 [6] was “inactive”.

With `COc1cc(/C=C/C(O)=C/C(=O)/C=C/c2ccc(O)cc2)ccc1O` [DEMETHOXYCURCUMIN], the Activity in the series on Mus musculus [1] was determined as 5.02 U/L; with Mus musculus [7] it was 6.83 K/uL; in the series on Mus musculus [8] it was 30.6%. The inhibition in vivo at 50 mg/kg in the series on MDA-MB-231 [2] is 48%. For the same compound, the inhibition result with MDA-MB-231 [3] was “Active”. The “inhibition (INH)” value in the series on MDA-MB-231 [4] amounted to 57%. Moreover, the outcome with MDA-MB-231 [5] was Active. The inhibition result in the series with MDA-MB-231 [6] was “inactive”.

The values are drawn from ChEMBL document CHEMBL2396536, “Curcuminoids block TGF-β signaling in human breast cancer cells and limit osteolysis in a murine model of breast cancer bone metastasis” (J Nat Prod, 2013).
